Laboratory results as given in ChEMBL document CHEMBL1158346, “Synthesis and antioxidant potential of novel synthetic benzophenone analogues” (Eur J Med Chem, 2009).
Calls of active or inactive are those of the source. No cut-off for these calls is given here.

Tests used:
[1] = Cytotoxicity against hTERT-HME1 cells after 72 hrs by MTT assay; assay type: cell-based, Homo sapiens; conditions: for IC50: Homo sapiens, HME1, 72 h; for IC20 at 72 h: human, hTERT-HME1 cells
Outline: (§1)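 Cells seeded at 1 ×10⁴ per well and allowed 24 h, then exposed 48 or 72 h. Medium replaced with fresh medium containing MTT at 0.5 mg/ml final, 3 h at 37 °C. MCF7 in phenol red-free RPMI-1640 with 10% FBS; hTERT-HME1 in RPMI-1640/mammary epithelial growth medium 90:10. IC₂₀ and IC₅₀ are means of 8 assays ± SD.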

[2] = Antioxidant activity assessed as Fe2+ formation per nmol of compound by FRAP assay; assay type: functional
Outline: (§2)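 FRAP method: working reagent of acetate buffer, TPTZ solution and FeCl₃·6H₂O solution (25:2.5:2.5 by volume), warmed 30 min at 37 °C before addition. Absorbance read after 30 min at 30 s intervals. Trolox as reference antioxidant. Output is the antioxidant ratio, nmol Fe²⁺ per nmol compound, mean ± SD, n = 3.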

MCF7 [3] = test: Cytotoxicity against human MCF7 cells after 48 hrs by MTT assay; assay type: functional, cell-based; conditions: MCF7, 48 h; outline: as §1
MCF7 [4] = test: Cytotoxicity against human MCF7 cells after 72 hrs by MTT assay; assay type: functional, cell-based; conditions: MCF7, 72 h; outline: as §1
[5] = Cytotoxicity against hTERT-HME1 cells after 48 hrs by MTT assay; assay type: cell-based, Homo sapiens; conditions: for IC50: Homo sapiens, HME1, 48 h; for IC20 at 48 h: human, hTERT-HME1 cells; outline: as §1
[6] = Antioxidant activity assessed as Fe2+ formation per nmol of compound by FRAP assay relative to trolox; assay type: functional; outline: as §2
[7] = Antioxidant activity in 2',7'-dichlorodihydrofluorescein diacetate-treated hTERT-HME1 cells assessed as reduction of H2O2 production at 100 uM during after 24 hrs by FACS analysis; assay type: functional, Homo sapiens; parameters: scale not given: the % may be the effect or the level left
Outline: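 Mammary cells seeded at 0.75 ×10⁶ per 100-mm dish. Exposed to test agent or Trolox at […] (unit as printed) for 4, 8, 12, 24 and 48 h. Loaded with H₂DCFDA 15 min at 37 °C. Detached plus adherent cells resuspended in PBS; DCF read in FL1 on a FACScan. Output is the ratio of treated to DMSO-control fluorescence, mean ± SD, n = 3.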

## O=C(c1ccc(O)c(O)c1)c1ccc2sc(=O)[nH]c2c1
[1]
  IC50: 116 µM
  IC20 at 72 h: 33.8 µM
[2]
  Activity: 6.1 nmol
MCF7 [3]
  IC20: 12.1 µM
  IC50: 43.6 µM
MCF7 [4]
  IC20: 8.3 µM
  IC50: 28.1 µM
[5]
  IC50: 155 µM
  IC20 at 48 h: 43.5 µM
[6]
  Ratio: 2

## O=C(c1ccc(O)cc1)c1ccc2sc(=O)[nH]c2c1
[1]
  IC50: 111 µM
  IC20 at 72 h: 78.4 µM
[2]
  Activity: inactive
MCF7 [3]
  IC20: 44.5 µM
  IC50: 121 µM
MCF7 [4]
  IC20: 37.8 µM
  IC50: 95.9 µM
[5]
  IC50: 109 µM
  IC20 at 48 h: 73.1 µM

## Cc1c(C)c2c(c(C)c1O)CCC(C)(C(=O)O)O2 (stereo not given) [TROLOX]
[7]
  Activity: 20%
